Data set [1] concerns the target T1, Amine oxidase [flavin-containing] A (Homo sapiens, UniProt P21397).
T1 sequence (P21397 whole entry): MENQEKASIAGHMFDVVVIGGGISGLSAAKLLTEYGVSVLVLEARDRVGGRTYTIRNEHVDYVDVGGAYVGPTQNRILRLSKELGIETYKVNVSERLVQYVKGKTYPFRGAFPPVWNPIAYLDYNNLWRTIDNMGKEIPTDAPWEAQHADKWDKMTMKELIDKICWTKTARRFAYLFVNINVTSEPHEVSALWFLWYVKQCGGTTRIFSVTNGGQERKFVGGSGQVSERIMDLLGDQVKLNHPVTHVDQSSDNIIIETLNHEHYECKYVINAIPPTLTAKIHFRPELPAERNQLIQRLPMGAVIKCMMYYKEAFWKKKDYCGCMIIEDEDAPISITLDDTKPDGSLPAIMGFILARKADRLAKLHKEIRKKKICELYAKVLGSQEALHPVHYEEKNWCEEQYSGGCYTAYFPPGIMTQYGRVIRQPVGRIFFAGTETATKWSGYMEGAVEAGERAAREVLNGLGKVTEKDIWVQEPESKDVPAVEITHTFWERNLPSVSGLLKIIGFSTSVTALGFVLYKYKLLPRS
The data set can be described thus: Inhibition of MAO-A (unknown origin) using p-tyramine as substrate preincubated for 15 mins followed by substrate addition and measured after 15 mins by Amplex red fluorescence based microplate reader assay.

Data set [2] is described as follows: Inhibition of 5-HT2AR mRNA expression in zebra fish AB assessed as fold decrease in 2 delta delta CT level at 1 uM by RT-qPCR method relative to control. It is filed as functional, Danio rerio. In short, it runs like this: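 Total RNA from zebrafish was extracted with Trizol and reverse-transcribed with MMLV. SYBR Green qPCR: 95 °C 2 min; 40 cycles of 95, 60 and 72 °C, 30 s each; then 72 °C for 5 min. 5-HT2AR was normalized to GAPDH by the 2^−ΔΔCT method; mean ± SD, n = 3.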
(In general: In qPCR the cycle at which signal appears reflects the starting amount.)

Data set [3] can be described thus: Cytotoxicity against human SH-SY5Y cells assessed as reduction in cell growth measured after 48 hrs by MTT assay. It is filed as toxicity, cell-based. The procedure, abridged:
(§1)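 MTT assay: PC12, SH-SY5Y or L02 cells at 5.0 × 10^3 per well were grown for 24 h, treated with compound dilutions from 10 mM DMSO stocks, and cultured 48 h. MTT was then added for 4 h at 37 °C, formazan dissolved in DMSO, and absorbance read at 570 nm. Viability is relative to blank control; IC50 from three repeats. Media contained 10% FBS.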
(Tetrazolium assays rely on reduction of a dye to a coloured formazan, in cell work by metabolically active cells.)

Data set [4] is filed under the species Homo sapiens. Briefly: Selectivity index, ratio of IC50 for inhibition of MAO-B (unknown origin) to IC50 for inhibition of MAO-A (unknown origin). In short, it runs like this: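 Amplex Red coupled assay. Test sample was preincubated with MAO-A or MAO-B at 37 °C for 15 min. p-Tyramine substrate working solution was added, with HRP converting the H2O2 formed to resorufin, for a further 15 min at 37 °C. Fluorescence read at Ex 545/Em 590 nm. […] SI = MAO-B IC50 / MAO-A IC50.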

Data set [5] addresses T2, Amine oxidase [flavin-containing] B (Homo sapiens, UniProt P27338).
T2 sequence (P27338 whole entry): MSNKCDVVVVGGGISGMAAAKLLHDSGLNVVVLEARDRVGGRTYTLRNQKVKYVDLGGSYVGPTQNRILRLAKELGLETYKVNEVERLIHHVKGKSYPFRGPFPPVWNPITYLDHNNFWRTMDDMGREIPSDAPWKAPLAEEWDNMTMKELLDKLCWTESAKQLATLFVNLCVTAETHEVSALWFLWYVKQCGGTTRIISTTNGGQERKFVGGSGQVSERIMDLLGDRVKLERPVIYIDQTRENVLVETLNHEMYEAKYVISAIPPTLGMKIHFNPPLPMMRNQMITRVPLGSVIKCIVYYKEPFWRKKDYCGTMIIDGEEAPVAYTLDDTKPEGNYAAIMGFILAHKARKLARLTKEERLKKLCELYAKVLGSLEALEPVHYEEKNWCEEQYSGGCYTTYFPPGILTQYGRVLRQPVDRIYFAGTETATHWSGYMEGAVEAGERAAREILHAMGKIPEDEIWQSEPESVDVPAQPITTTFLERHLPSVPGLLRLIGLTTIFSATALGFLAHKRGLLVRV
Briefly: Inhibition of MAO-B (unknown origin) using p-tyramine as substrate preincubated for 15 mins followed by substrate addition and measured after 15 mins by Amplex red fluorescence based microplate reader assay.

Data set [6] in a line: Cytotoxicity against human L02 cells assessed as reduction in cell growth measured after 48 hrs by MTT assay. It is filed as toxicity, cell-based. The procedure, abridged: as §1
The nature of data set [7]: Cytotoxicity against rat PC-12 cells assessed as reduction in cell growth measured after 48 hrs by MTT assay. It is filed as toxicity, cell-based. The procedure, abridged: as §1
Data set [8] concerns Mus musculus. Briefly: Antidepressant activity in reserpine-induced mouse assessed as increase in 5-HT1AR expression at 20 mg/kg pretreated with reserpine for 3 days followed by compound addition on day 4 to 10 by Western blot analysis. It is filed as functional, organism-based. Conditions: time 6.0 day. The procedure, abridged:
(§2)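 ICR mice given reserpine 1 mg/kg i.p. for 3 consecutive days, then treated daily on days 4–10 (saline 10 mL/kg as vehicle control). Whole-brain protein quantified by BCA, diluted to 3 mg/mL, 10 μL run on 4–20% SDS-PAGE, transferred, blocked, primary antibody 4 °C overnight, secondary 1 h room temperature. Relative 5-HT1AR and 5-HT2AR levels, mean ± SD, n = 3.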

Data set [9] deals with Mus musculus. The data set can be described thus: Antidepressant activity in reserpine-induced mouse assessed as downregulation of 5-HT2AR expression at 20 mg/kg pretreated with reserpine for 3 days followed by compound addition on day 4 to 10 by Western blot analysis. The settings on record: time 6.0 day. It is filed as functional, organism-based. The procedure, abridged:
as §2

Calls of active or inactive are those of the source. The calls are words filed in the database; no cut-off is given here.

As a reminder, the IC50 is the concentration at which inhibition is half-maximal. In the case of `O=C1c2ccccc2-c2nccc3cc(OCCCCN4CCN(c5ccccc5F)CC4)cc1c23`, the half-maximal inhibitory concentration (IC50) was determined as 0.008 µM in data set [1] and 1.49 µM in data set [5]. Also, the “fold change (FC)” value in data set [2] was 0.048. Also, the IC50 at 48 h was > 10 µM in data set [3], > 100 µM in data set [6] and > 10 µM in data set [7]. The Ratio IC50 in data set [4] worked out at 186.

As to `O=C1c2ccccc2-c2nccc3cc(OCCCCCN4CCN(c5cccc(Cl)c5Cl)CC4)cc1c23`, the IC50 in data set [1] is 0.006 µM; in data set [5], 0.89 µM. The “fold change (FC)” value in [2] stood at 0.049. The IC50 at 48 h in [3] is > 10 µM; in data set [6] it was > 100 µM; in data set [7], > 10 µM. Further, in data set [4], the Ratio IC50 stood at 148.

In the case of `O=C1c2ccccc2-c2nccc3cc(OCCCN4CCN(c5ccccc5Cl)CC4)cc1c23`, the IC50 in [1] is 0.361 µM; in [5], 15.1 µM. For the same compound, the “fold change (FC)” value in data set [2] was found to be 1.886. Further, the IC50 at 48 h in data set [3] was > 10 µM; in data set [6], > 100 µM; in data set [7], > 10 µM. Also, the Ratio IC50 in data set [4] is 41.9.

Regarding `CNCCC(Oc1ccc(C(F)(F)F)cc1)c1ccccc1` (centres undefined), the outcome in data set [8] and in [9] was Active.

As to `O=C1c2ccccc2-c2nccc3cc(O)cc1c23`, the results for the IC50 in [1] and in data set [5] were 1.26 µM and 23.5 µM, respectively. Further, the “fold change (FC)” value in [2] amounted to 2.675. Besides, the Ratio IC50 in data set [4] stood at 18.6.

With `O=C1c2ccccc2-c2nccc3cc(OCCCN4CCN(c5ccccc5F)CC4)cc1c23`, the half-maximal inhibitory concentration (IC50) in [1] came out at 0.005 µM; in data set [5], 1.01 µM. Also, the “fold change (FC)” value in [2] is 0.038. The 50% inhibitory concentration (IC50) at 48 h in data set [3] was > 10 µM; in data set [6], > 100 µM; in [7], > 10 µM. For the same compound, the Ratio IC50 in [4] stood at 202.

Take `O=C1c2ccccc2-c2nccc3cc(OCCCN4CCN(c5cccc(Cl)c5Cl)CC4)cc1c23`: the results for the half-maximal inhibitory concentration (IC50) in data set [1] and in [5] were 0.011 µM and 1.53 µM, respectively. Also, the “fold change (FC)” value in data set [2] worked out at 0.055. Besides, the IC50 at 48 h in data set [3] is > 10 µM; in [6], > 100 µM; in [7] it was > 10 µM. Besides, the Ratio IC50 in [4] amounted to 139.

In the case of `O=C1c2ccccc2-c2nccc3cc(OCCCCCN4CCN(c5ccccc5)CC4)cc1c23`, the half-maximal inhibitory concentration (IC50) in data set [1] turned out to be 0.009 µM; in data set [5], 1.46 µM. Also, the “fold change (FC)” value in data set [2] turned out to be 0.06. Moreover, the IC50 at 48 h in data set [3] is > 10 µM; in data set [6] it was > 100 µM; in data set [7] it was > 10 µM. The Ratio IC50 in data set [4] turned out to be 162.

Turning to `O=C1c2ccccc2-c2nccc3cc(OCCCCN4CCN(c5cccc(Cl)c5Cl)CC4)cc1c23`, the values for the 50% inhibitory concentration (IC50) in data set [1] and in data set [5] were 0.072 µM and 2.16 µM, respectively. In data set [2], the “fold change (FC)” value came out at 0.578. In addition, the 50% inhibitory concentration (IC50) at 48 h is > 10 µM in data set [3], > 100 µM in data set [6] and > 10 µM in data set [7]. In addition, the Ratio IC50 in data set [4] was 30.

With `COc1ccccc1N1CCN(CCCCOc2cc3c4c(nccc4c2)-c2ccccc2C3=O)CC1`, the half-maximal inhibitory concentration (IC50) in [1] turned out to be 0.091 µM; in data set [5], 4.28 µM. Also, the “fold change (FC)” value in [2] is reported as 0.685. Moreover, the IC50 at 48 h in data set [3] is > 10 µM; in data set [6] it was > 100 µM; in [7], > 10 µM. The Ratio IC50 in [4] was 47.

In the case of `O=C1c2ccccc2-c2nccc3cc(OCCCN4CCN(c5ccccc5)CC4)cc1c23`, the half-maximal inhibitory concentration (IC50) in [1] is 0.009 µM; in data set [5], 0.85 µM. Also, in data set [2], the “fold change (FC)” value worked out at 0.069. Further, the figures for the 50% inhibitory concentration (IC50) at 48 h in [3], in data set [6] and in data set [7] were > 10 µM, > 100 µM and > 10 µM, respectively. For the same compound, the Ratio IC50 in data set [4] came out at 94.4.

For the compound `O=C1c2ccccc2-c2nccc3cc(OCCCCN4CCN(c5ccccc5)CC4)cc1c23`, the half-inhibitory concentration (IC50) in [1] is 0.049 µM; in data set [5] it was 3.42 µM. Also, the “fold change (FC)” value in data set [2] was 1.341. For the same compound, the IC50 at 48 h in [3] is > 10 µM; in data set [6] it was > 100 µM; in [7], > 10 µM. Moreover, the Ratio IC50 in [4] is 69.8.

Turning to `O=C1c2ccccc2-c2nccc3cc(OCCCCN4CCN(c5ccccc5Cl)CC4)cc1c23`, the IC50 in data set [1] was determined as 0.503 µM; in data set [5], 12.7 µM. For the same compound, in data set [2], the “fold change (FC)” value came to 2.575. Moreover, the concentration for half-maximal inhibition (IC50) at 48 h in data set [3] is > 10 µM; in [6], > 100 µM; in [7], > 10 µM. Moreover, in data set [4], the Ratio IC50 amounted to 25.3.

Turning to `COc1ccccc1N1CCN(CCCCCOc2cc3c4c(nccc4c2)-c2ccccc2C3=O)CC1`, the figures for the IC50 in data set [1] and in data set [5] were 0.014 µM and 1.38 µM, respectively. Moreover, the “fold change (FC)” value in data set [2] is given as 0.142. The IC50 at 48 h in data set [3] is > 10 µM; in [6], > 100 µM; in data set [7], > 10 µM. Besides, the Ratio IC50 in data set [4] stood at 98.6.

Consider `COc1ccccc1N1CCN(CCCOc2cc3c4c(nccc4c2)-c2ccccc2C3=O)CC1`, for which the half-maximal inhibitory concentration (IC50) is 0.054 µM in [1] and 3.26 µM in data set [5]. Besides, the “fold change (FC)” value in data set [2] was 0.2. The IC50 at 48 h is > 10 µM in [3], > 100 µM in [6] and > 10 µM in data set [7]. The Ratio IC50 in data set [4] is 60.4.

Take `O=C1c2ccccc2-c2nccc3cc(OCCCCCN4CCN(c5ccccc5Cl)CC4)cc1c23`: the 50% inhibitory concentration (IC50) in data set [1] came to 0.086 µM; in data set [5], 4.19 µM. In addition, in [2], the “fold change (FC)” value was 1.804. The IC50 at 48 h in data set [3] was > 10 µM; in data set [6], > 100 µM; in [7], > 10 µM. For the same compound, in [4], the Ratio IC50 is 48.7.

(Values after ChEMBL document CHEMBL5108057, “Development of MAO-A and 5-HT2AR Dual Inhibitors with Improved Antidepressant Activity” (J Med Chem, 2022).)
